Test results from ChEMBL document CHEMBL4699631, “Antimalarial and anti-inflammatory activities of new chloroquine and primaquine hybrids: Targeting the blockade of malaria parasite transmission” (Bioorg Med Chem, 2020).

Experiments:
[1] = tested on: Plasmodium falciparum; experiment: Antimalarial activity against Plasmodium falciparum CQR (W2 clone) infected in human erythrocyte assessed as reduction in parasite growth incubated for 48 hrs by SYBR assay; type: functional, organism-based
Summary of the method: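 W2 parasites cultured in A+ human erythrocytes in RPMI 1640 with ALBUMAX II, candle jar, 37 °C. Rings synchronized with sorbitol, then exposed to serial dilutions at 0.5% parasitemia and 2% hematocrit for 48 h at 37 °C. Lysis buffer with SYBR Safe, 30 min in the dark, fluorescence read at ex 485 nm. IC50 from sigmoid curve fit against drug-free control.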

[2] = Cytotoxicity against monkey BGM cells assessed as reduction in cell viability incubated for 24 hrs by neutral red dye based assay; conditions: chlorocebus aethiops, read-out: MDL50
Summary of the method: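 BGM monkey kidney cells grown in RPMI 1640 with 10% heat-inactivated fetal serum and gentamicin, 5% CO2, 37 °C. Cells allowed to adhere for 24 h, then exposed to compounds at 1000–1 μg/mL for 24 h. Neutral red uptake for 3 h, formaldehyde/CaCl2 fix, alcohol-acetic acid elution, absorbance at 540 nm. Viability taken as percent of untreated cells after background subtraction. MLD50 derived from this.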

[3] = Selectivity index, ratio of MDL50 for monkey BGM cells to IC50 for Plasmodium falciparum CQR (W2 clone) infected in human Erythrocyte; type: toxicity
Summary of the method: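 SI calculated as MLD50 in BGM cells (neutral red, 24 h) divided by IC50 against P. falciparum W2 (SYBR, 48 h).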

[4] = Cytotoxicty against mouse J774.A1 cells assessed as cell viability at 12.5 uM incubated for 24 hrs by resazurin dye based assay (reference value: 100 %); conditions: read-out: Activity
Summary of the method: (§1)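 J774A.1 macrophages grown in DMEM with 10% FBS and 0.1% gentamycin, seeded at 1×10^5 cells/well. Exposed to compounds at 0, 12.5, 25, 50 or 100 μM for 24 h. Resazurin (10 μg/ml) added for 3 h, then fluorescence read. Run in triplicate. Viability given as percent of 0.2% DMSO-treated cells.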

[5] = Cytotoxicty against mouse J774.A1 cells assessed as cell viability at 25 uM incubated for 24 hrs by resazurin dye based assay (reference value: 100 %); conditions: read-out: Activity; summary of the method: as §1
[6] = Cytotoxicty against mouse J774.A1 cells assessed as cell viability at 50 uM incubated for 24 hrs by resazurin dye based assay (reference value: 100 %); conditions: read-out: Activity; summary of the method: as §1
[7] = Cytotoxicty against mouse J774.A1 cells assessed as cell viability at 100 uM incubated for 24 hrs by resazurin dye based assay (reference value: 100 %); conditions: read-out: Activity; summary of the method: as §1
[8] = tested on: J774.A1; experiment: Inhibition of LPS-induced NO production in mouse J774.A1 cells incubated for 24 hrs by Griess reagent based assay; type: functional, cell-based; conditions: dose microM 0.5-25, time 24.0 hrs
Summary of the method: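 Compounds made as 10 mM DMSO stocks and diluted in medium. J774A.1 cells pre-incubated with compounds at 25 μM for screening, or 0.5–25 μM for dose-response, with dexamethasone 1 μM or 0.2% DMSO as controls. Stimulated with LPS 37.5 ng/ml plus IFNγ 25 U/ml for 24 h at 37 °C, 5% CO2. Supernatant nitrite measured by Griess at 540 nm. Triplicate, mean ± SEM.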

[9] = tested on: J774.A1; experiment: Inhibition of LPS-induced TNFalpha production in mouse J774.A1 cells incubated for 24 hrs by ELISA; type: functional, cell-based; conditions: dose microM 0.5-25, time 24.0 hrs
Summary of the method: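 J774A.1 cells seeded at 2×10^6 cells/well. Pretreated with vehicle, dexamethasone 1 μM, or compounds at 0.5–25 μM. Stimulated with LPS 100 ng/ml for 24 h. Supernatants stored at −20 °C, then TNFα measured by sandwich ELISA in pg/mL. Triplicate, mean ± SEM.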

SMILES | IC50 [1] [µM] | CC50 at 24 h [2] [µM] | selectivity ratio [3] | viability at 24 h, 12.5 µM [4] [%] | viability at 24 h, 25 µM [5] [%] | viability at 24 h, 50 µM [6] [%] | viability at 24 h, 100 µM [7] [%] | inhibition [8] | inhibition [9]
CC(=O)Nc1ccc(C)cc1C(=O)C(=O)NCCNc1ccnc2cc(Cl)ccc12 | 0.49 | > 84 | > 170 | – | – | – | – | – | –
CC(=O)Nc1ccc(Cl)cc1C(F)(F)C(=O)NCCCNc1ccnc2cc(Cl)ccc12 | 0.5 | 654 | > 1300 | 100 | 95.5 | 87.5 | 10.4 | Dose-dependent effect | Dose-dependent effect
COc1cc(NC(C)CCCNC(=O)C(=O)c2cc(Cl)ccc2NC(C)=O)c2ncccc2c1 (stereo not given) | 7.7 | 164 | > 20 | 100 | 100 | 77.6 | 54.6 | – | –
COc1cc(NC(C)CCCNC(=O)C(=O)c2cc(C)ccc2NC(C)=O)c2ncccc2c1 (stereo not given) | 25.3 | > 2160 | > 80 | – | – | – | – | – | –
CC(=O)Nc1ccc(C)cc1C(=O)C(=O)NCCCCNc1ccnc2cc(Cl)ccc12 | 0.84 | – | – | – | – | – | – | – | –
COc1cc(NC(C)CCCNC(=O)C(=O)c2cc(Br)ccc2NC(C)=O)c2ncccc2c1 (stereo not given) | 2.5 | 309 | > 100 | 100 | 100 | 75.5 | 75.8 | – | –
COc1cc(NC(C)CCCNC(=O)C(F)(F)c2cc(Br)ccc2NC(C)=O)c2ncccc2c1 (stereo not given) | 3.5 | > 1820 | > 520 | – | – | – | – | – | –
COc1cc(NC(C)CCCNC(=O)C(F)(F)c2ccccc2NC(C)=O)c2ncccc2c1 (stereo not given) | 25.5 | 113 | 4 | – | – | – | – | – | –
COc1cc(NC(C)CCCNC(=O)C(F)(F)c2cc(C)ccc2NC(C)=O)c2ncccc2c1 (stereo not given) | 20.7 | – | – | – | – | – | – | – | –
CC(=O)Nc1ccc(C)cc1C(=O)C(=O)NCCCNc1ccnc2cc(Cl)ccc12 | 0.22 | – | – | – | – | – | – | – | –
CC(=O)Nc1ccc(Cl)cc1C(=O)C(=O)NCCNc1ccnc2cc(Cl)ccc12 | 0.52 | 152 | 292 | – | – | – | – | – | –
CC(=O)Nc1ccccc1C(F)(F)C(=O)NCCCCNc1ccnc2cc(Cl)ccc12 | 2.7 | 140 | > 50 | 100 | 100 | 83.7 | 10.4 | – | –
CC(=O)Nc1ccc(Br)cc1C(=O)C(=O)NCCCNc1ccnc2cc(Cl)ccc12 | 0.38 | 103 | 270 | – | – | – | – | – | –
CC(=O)Nc1ccccc1C(F)(F)C(=O)NCCCNc1ccnc2cc(Cl)ccc12 | 0.4 | 99 | > 250 | 100 | 100 | 91.5 | 33.3 | – | –
CC(=O)Nc1ccc(Cl)cc1C(=O)C(=O)NCCCCNc1ccnc2cc(Cl)ccc12 | 3.18 | 91.1 | 29 | – | – | – | – | – | –
COc1cc(NC(C)CCCNC(=O)C(=O)c2ccccc2NC(C)=O)c2ncccc2c1 (stereo not given) | 26.8 | – | – | – | – | – | – | – | –
CC(=O)Nc1ccccc1C(=O)C(=O)NCCNc1ccnc2cc(Cl)ccc12 | 0.71 | 261 | > 300 | – | – | – | – | – | –
